The record followed here is ChEMBL document CHEMBL3352730, “Synthesis and effects on cell viability of flavonols and 3-methyl ether derivatives on human leukemia cells” (Eur J Med Chem, 2014).

Structures are written as SMILES.

As a reminder, the IC50 is the concentration at which inhibition is half-maximal. Read a high IC50 as lower potency.

System in one test: not listed separately
Description: Cytotoxicity against human HL60 cells after 72 hrs by MTT assay. It counts as functional, cell-based. The note with it: HL-60, 72 h. The gist of the method: (§1)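 MTT colorimetric assay with 72 h continuous exposure. IC50 was fitted per experiment by non-linear regression. Values are means with SE from at least three independent experiments, each run in triplicate.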
The compound `COc1ccc(-c2oc3ccccc3c(=O)c2O)c(OC)c1` showed a concentration for half-maximal inhibition (IC50) of 53 µM.

`COc1cc(-c2oc3ccccc3c(=O)c2O)cc(OC)c1OC`: half-maximal inhibition (IC50) was put at 138 µM.

Take `COc1ccc2c(=O)c(OC)c(-c3cc(OC)c(OC)c(OC)c3)oc2c1`: inhibition was half-maximal at 21 µM (IC50).

In turn, `COc1ccc2c(=O)c(O)c(-c3cc(OC)c(OC)c(OC)c3)oc2c1` showed an IC50 of 34 µM.

`COc1ccc2c(=O)c(OC)c(-c3ccc(OC)c(C)c3OC)oc2c1` gave a half-inhibitory concentration (IC50) of 27 µM.

Compound `COc1ccc(-c2oc3cc(OC)ccc3c(=O)c2OC)cc1` returned an IC50 of 122 µM.

With `COc1ccc(-c2oc3cc(OC)ccc3c(=O)c2O)cc1`, the midpoint of inhibition, the IC50, lay at 148 µM.

Compound `COc1ccc(-c2oc3ccccc3c(=O)c2OC)c(OC)c1` displayed an IC50 of 34 µM.

Compound `COc1cc([C@@H]2c3cc4c(cc3[C@@H](O[C@@H]3O[C@@H]5CO[C@@H](C)O[C@H]5[C@H](O)[C@H]3O)[C@H]3COC(=O)[C@H]23)OCO4)cc(OC)c1O` [ETOPOSIDE] gave a concentration for half-maximal inhibition (IC50) of 0.6 µM.

For the compound `COc1ccc(-c2oc3ccccc3c(=O)c2O)c(OC)c1C`, 32 µM corresponded to half-maximal inhibition (IC50).

Turning to `COc1c(-c2ccc(Cl)cc2)oc2ccccc2c1=O`, it took 26 µM to reach half-maximal inhibition (IC50).

`COc1ccccc1-c1oc2ccccc2c(=O)c1O` yielded an IC50 of 30 µM.

`O=c1c(O)c(-c2ccc(Cl)cc2)oc2ccccc12` came in with an IC50 of 102 µM.

`O=c1c(O)c(-c2ccc(O)c(O)c2)oc2cc(O)cc(O)c12` [QUERCETIN] gave an IC50 of 47 µM.

`COc1cc(O)c2c(=O)c(OC)c(-c3ccc(OC)c(OC)c3)oc2c1` [RETUSIN] returned an IC50 of 28 µM.

For the compound `O=c1c(O)c(-c2ccccc2Cl)oc2ccccc12`, the midpoint of inhibition, the IC50, lay at 10.7 µM.

In the case of `COc1ccc(-c2oc3ccccc3c(=O)c2OC)c(OC)c1C`, the half-inhibitory concentration (IC50) amounted to 96 µM.

In the case of `COc1ccccc1-c1oc2ccccc2c(=O)c1OC`, the IC50 stood at 98 µM.

`COc1c(-c2ccc(Br)cc2)oc2ccccc2c1=O` gave an IC50 of 21 µM.

The compound `COc1c(-c2cccc3ccccc23)oc2ccccc2c1=O` yielded an IC50 of 16 µM.

In turn, `COc1ccc(-c2oc3ccccc3c(=O)c2OC)cc1` gave an IC50 of 39 µM.

System in another test: not listed separately
Description: Cytotoxicity against human HL60/MX1 cells after 72 hrs by MTT assay. It counts as functional, cell-based. The note with it: HL60/MX1, 72 h. In outline: as §1
In general terms: Formazan colour is commonly taken as a measure of viable cells.
`O=c1c(O)c(-c2ccccc2Cl)oc2ccccc12`: the IC50 was greater than 30 µM.

Another test has as its system Raji. Description: Cytotoxicity against human Raji cells after 72 hrs by MTT assay. It counts as functional, cell-based.
Details: not given
In outline: as §1
Consider `O=c1c(O)c(-c2ccccc2Cl)oc2ccccc12`, for which the IC50 was greater than 30 µM.

A further test has as its system HL-60. Nature of the test: Induction of apoptosis in human HL60 cells at 30 uM after 24 hrs by propidium iodide staining based flow cytometry (reference value: 3.8 +/- 0.6%). It counts as functional.
Details: not given
A general note: Flow cytometry measures light scatter and fluorescence of single cells or particles in a stream.
In the case of `O=c1c(O)c(-c2ccccc2Cl)oc2ccccc12`, the Activity is on record as 14.9%.
